Article PMC5318329 (Drugs in R&D, 2016)

Tests used:
[1] = assay type: in vivo, human; settings: intravenous infusion up to 10 mg, 3 consecutive days
C-reactive protein (CRP) = settings: later time points (e.g. 72 h post dose), all dilmapimod dose levels; cited from earlier work
IL-6 = settings: cited from earlier work
[2] = assay type: in vivo, human
How it was run: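 Non-head-injury trauma patients randomised within 24–26 h of injury; daily IV infusion over 4 h or 24 h for 3 days. Plasma sampled pre-dose and serially after the first and third doses. Protein precipitation, then HPLC–MS/MS (LLOQ 0.1 ng/mL, ULOQ 100 ng/mL); NQ set missing, outliers excluded. NONMEM mixed-effects three-compartment model with first-order elimination; BMI power covariate centred at 27.4 kg/m2.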

[3] = final three-compartment population PK model, IV infusion
[4] = power model, covariate centred to population mean 27.4 kg/m^2

Terminal half-life ([2]; calculated based on typical value of CL, Vc, V2, V3, Q1 and Q2): 16 h
Q1 (inter-compartmental clearance), typical value [2, 3]: 28.2 L/h
Q2 (inter-compartmental clearance), typical value [2, 3]: 5.7 L/h
V2 (volume of distribution of peripheral compartment), typical value [2, 3]: 35.9 L
V3 (volume of distribution of peripheral compartment), typical value [2, 3]: 115.6 L
Vc (volume of distribution of the central compartment), typical value [2, 3]: 8.1 L
Clearance lower than in typical patient ([2]; patients with BMI of 23 kg/m^2 (mean - SD) vs typical patient (27.4 kg/m^2)): about 21%
Clearance higher than in typical patient ([2]; patients with BMI of 32 kg/m^2 (mean + SD) vs typical patient (27.4 kg/m^2)): ~23%
BMI covariate on CL (power model exponent) [2, 4]: 1.36
BMI covariate on Q2 (power model exponent) [2, 4]: 2.42
Vss (steady-state volume of distribution) = Vc + V2 + V3 ([2]; sum of Vc, V2 and V3 of the final population PK model): 160 L
SMILES: Cc1cc(F)ccc1-c1nc(NC(CO)CO)nc2c1ccc(=O)n2-c1c(F)cccc1F [Dilmapimod]
Tolerability [1]: generally well tolerated
CRP levels relative to placebo (exploratory analyses) (C-reactive protein (CRP)): trend of lower levels of CRP
IL-6 levels relative to placebo (exploratory analyses) (IL-6; 24 h post dose, all dilmapimod dose levels): trend of lower levels of IL-6
Ratios of IL-6 relative to placebo (IL-6; continuous infusion of 10 mg/24 h, up to 72 h post dose): below 1
Overall effect of dilmapimod on IL-6 levels in PK/PD modelling (IL-6; similar PK/PD modelling approach on IL-6 data): not revealed
Dose proportionality of plasma concentration ([2]; IV infusion 3, 7.5 mg over 4 h, 7.5, 10 mg over 24 h): increased approximately proportionally to the increase in dose
